Assay results reported in ChEMBL document CHEMBL2157878, “In vitro cellular uptake and dimerization of signal transducer and activator of transcription-3 (STAT3) identify the photosensitizing and imaging-potential of isomeric photosensitizers derived from chlorophyll-a and bacteriochlorophyll-a” (J Med Chem, 2011).

What was measured:
Format in all cases: ADME, organism-based
Mus musculus [1] = test: Drug uptake in mouse Colon 26 cells xenografted iv dosed BALB/c mouse after 24 hrs by PET imaging; conditions: in vivo
Summary of the method: (§1)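 Colon26 tumors grown subcutaneously in BALB/c mice. ¹²⁴I-labeled photosensitizer given into the tail vein at 52–122 μCi. Under isoflurane/oxygen anesthesia, animals were scanned prone on a microPET for 30 min at 24, 48 and 72 h post-injection. Tumor uptake was estimated by region-of-interest calculations.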

Mus musculus [2] = test: Drug uptake in mouse Colon 26 cells xenografted iv dosed BALB/c mouse after 48 hrs by PET imaging; conditions: in vivo; summary of the method: as §1
Mus musculus [3] = test: Drug uptake in mouse Colon 26 cells xenografted iv dosed BALB/c mouse after 72 hrs by PET imaging; conditions: in vivo; summary of the method: as §1
Liver = test: Drug uptake in parenterally dosed BALB/c mouse liver xenografted with mouse Colon 26 cells after 72 hrs by PET analysis; conditions: in vivo
Summary of the method: (§2)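 Tumor-bearing BALB/c mice (Colon26, subcutaneous) received ¹²⁴I-labeled photosensitizer via the tail vein at 15–50 μCi. Three mice per time point were sacrificed at 24, 48 and 72 h. Organs were removed, weighed and counted in a γ-well counter. Uptake was expressed as %ID/g tissue.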

Spleen = test: Drug uptake in parenterally dosed BALB/c mouse spleen xenografted with mouse Colon 26 cells after 72 hrs by PET analysis; conditions: in vivo; summary of the method: as §2
Intestine = test: Drug uptake in parenterally dosed BALB/c mouse intestine xenografted with mouse Colon 26 cells after 72 hrs by PET analysis; conditions: in vivo, other; summary of the method: as §2

Measured: Drug uptake

CC[C@H]1c2cc3[nH]c4c(c5nc(cc6[nH]c(cc(n2)[C@@H]1C)c(C(C)OCc1cccc([124I])c1)c6C)C(C)=C5CCC(=O)O)CC(=O)c4c3C (some centres undefined)
Active: all assays above

CC[C@H]1c2cc3[nH]c4c(c5nc(cc6[nH]c(cc(n2)[C@@H]1C)c(C(C)OCc1cccc([124I])c1)c6C)C(C)=C5CCC(=O)OC)CC(=O)c4c3C (some centres undefined)
Active: Mus musculus [1] | Mus musculus [2] | Mus musculus [3]
